ChEMBL document CHEMBL1811853, “Design and evaluation of 3-aminopyrazolopyridinone kinase inhibitors inspired by the natural product indirubin” (Bioorg Med Chem, 2011)
In brackets after ≈: the same amount, converted by molar mass.

Experiments:
[1] = Aqueous solubility of the compound by HPLC analysis; format: physicochemical; details: water
Method in brief: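 Solubility determined by HPLC measurement of the concentration in saturated aqueous solutions of the compounds.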

[2] = target: T1, Protein kinase C zeta type (Homo sapiens) (UniProt Q05513); experiment: Inhibition of PKCz at 30 uM by microfluidic mobility shift assay
T1 sequence (whole entry): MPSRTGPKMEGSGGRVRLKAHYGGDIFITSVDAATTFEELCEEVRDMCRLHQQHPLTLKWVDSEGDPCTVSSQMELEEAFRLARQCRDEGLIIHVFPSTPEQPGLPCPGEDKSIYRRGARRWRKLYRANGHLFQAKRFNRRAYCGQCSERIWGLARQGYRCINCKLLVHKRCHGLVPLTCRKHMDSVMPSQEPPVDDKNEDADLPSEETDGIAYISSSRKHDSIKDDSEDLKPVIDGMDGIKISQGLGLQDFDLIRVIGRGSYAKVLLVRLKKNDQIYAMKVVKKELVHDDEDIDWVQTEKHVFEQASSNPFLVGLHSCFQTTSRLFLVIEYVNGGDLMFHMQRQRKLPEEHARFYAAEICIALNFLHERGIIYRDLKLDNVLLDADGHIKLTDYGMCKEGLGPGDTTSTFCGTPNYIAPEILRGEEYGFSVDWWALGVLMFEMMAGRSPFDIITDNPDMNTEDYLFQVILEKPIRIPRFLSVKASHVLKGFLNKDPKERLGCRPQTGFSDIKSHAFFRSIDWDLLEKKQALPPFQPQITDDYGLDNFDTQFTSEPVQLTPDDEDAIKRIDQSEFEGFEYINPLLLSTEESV
Method in brief: (§1)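 Single-concentration screen, singlicate, 30 uM final (diluted from 1 mM DMSO solutions), fluorescently tagged peptide substrate appropriate to each kinase, ATP at apparent Km for each protein. Phosphorylated and unphosphorylated peptides separated electrophoretically; conversion is the phosphorylated peak area over the sum of both peaks. No-inhibitor and no-ATP controls; H89 reference on each plate.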

[3] = target: T2, MAP kinase-activated protein kinase 5 (Homo sapiens) (UniProt Q8IW41); experiment: Inhibition of PRAK1 at 30 uM by microfluidic mobility shift assay; method in brief: as §1
T2 sequence (whole entry): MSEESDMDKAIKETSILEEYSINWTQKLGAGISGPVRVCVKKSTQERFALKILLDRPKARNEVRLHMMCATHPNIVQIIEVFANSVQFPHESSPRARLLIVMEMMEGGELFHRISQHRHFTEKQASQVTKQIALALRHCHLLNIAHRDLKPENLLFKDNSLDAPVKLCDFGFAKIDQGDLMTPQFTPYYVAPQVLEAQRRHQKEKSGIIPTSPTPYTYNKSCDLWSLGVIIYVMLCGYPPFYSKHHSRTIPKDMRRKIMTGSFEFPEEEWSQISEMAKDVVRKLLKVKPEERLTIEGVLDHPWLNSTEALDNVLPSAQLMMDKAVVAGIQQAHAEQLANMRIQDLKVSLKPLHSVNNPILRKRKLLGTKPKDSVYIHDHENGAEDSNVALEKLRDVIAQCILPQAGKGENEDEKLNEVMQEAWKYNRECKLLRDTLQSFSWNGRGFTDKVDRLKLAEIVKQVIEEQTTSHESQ

[4] = target: Mitogen-activated protein kinase 3 (Homo sapiens) (UniProt P27361); experiment: Inhibition of ERK1 at 30 uM by microfluidic mobility shift assay; method in brief: as §1
Mitogen-activated protein kinase 3 (Homo sapiens), sequence (P27361 whole entry): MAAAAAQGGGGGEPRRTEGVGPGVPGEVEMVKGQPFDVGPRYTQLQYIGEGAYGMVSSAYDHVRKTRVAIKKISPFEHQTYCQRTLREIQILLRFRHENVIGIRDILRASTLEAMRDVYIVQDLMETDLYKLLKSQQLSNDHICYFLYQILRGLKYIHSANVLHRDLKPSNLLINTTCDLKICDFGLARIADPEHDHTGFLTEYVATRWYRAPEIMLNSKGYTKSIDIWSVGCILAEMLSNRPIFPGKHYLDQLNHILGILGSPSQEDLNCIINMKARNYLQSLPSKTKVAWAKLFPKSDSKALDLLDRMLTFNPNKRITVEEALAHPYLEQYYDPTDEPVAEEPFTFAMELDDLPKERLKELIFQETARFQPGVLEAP

[5] = target: Tyrosine-protein kinase ABL1 (Homo sapiens, UniProt P00519); experiment: Inhibition of ABL at 30 uM by microfluidic mobility shift assay; method in brief: as §1
[6] = target: Glycogen synthase kinase-3 beta (Homo sapiens) (UniProt P49841); experiment: Inhibition of GSK3B at 30 uM by microfluidic mobility shift assay; method in brief: as §1
[7] = target: Tyrosine-protein kinase Fyn (Homo sapiens, UniProt P06241); experiment: Inhibition of FYN at 30 uM by microfluidic mobility shift assay; method in brief: as §1
Tyrosine-protein kinase Fyn, sequence (P06241 2-537 limits assumed): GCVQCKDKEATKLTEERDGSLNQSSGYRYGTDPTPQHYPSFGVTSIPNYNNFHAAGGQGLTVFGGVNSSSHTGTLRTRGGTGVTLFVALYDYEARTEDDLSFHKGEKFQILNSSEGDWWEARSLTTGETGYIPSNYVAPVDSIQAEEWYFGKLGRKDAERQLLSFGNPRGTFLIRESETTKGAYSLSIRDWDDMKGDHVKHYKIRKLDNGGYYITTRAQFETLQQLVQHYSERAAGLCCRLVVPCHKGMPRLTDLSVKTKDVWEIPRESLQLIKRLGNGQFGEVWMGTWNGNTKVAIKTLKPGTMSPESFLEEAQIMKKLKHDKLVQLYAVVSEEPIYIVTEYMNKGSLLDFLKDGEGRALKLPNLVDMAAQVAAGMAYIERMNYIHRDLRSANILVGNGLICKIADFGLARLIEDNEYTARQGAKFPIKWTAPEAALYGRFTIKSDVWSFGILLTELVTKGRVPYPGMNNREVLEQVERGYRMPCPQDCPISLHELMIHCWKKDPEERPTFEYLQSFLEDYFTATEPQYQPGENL

[8] = target: Proto-oncogene tyrosine-protein kinase Src (Homo sapiens, UniProt P12931); experiment: Inhibition of SRC at 30 uM by microfluidic mobility shift assay; method in brief: as §1
Proto-oncogene tyrosine-protein kinase Src, sequence (P12931 2-536 limits assumed): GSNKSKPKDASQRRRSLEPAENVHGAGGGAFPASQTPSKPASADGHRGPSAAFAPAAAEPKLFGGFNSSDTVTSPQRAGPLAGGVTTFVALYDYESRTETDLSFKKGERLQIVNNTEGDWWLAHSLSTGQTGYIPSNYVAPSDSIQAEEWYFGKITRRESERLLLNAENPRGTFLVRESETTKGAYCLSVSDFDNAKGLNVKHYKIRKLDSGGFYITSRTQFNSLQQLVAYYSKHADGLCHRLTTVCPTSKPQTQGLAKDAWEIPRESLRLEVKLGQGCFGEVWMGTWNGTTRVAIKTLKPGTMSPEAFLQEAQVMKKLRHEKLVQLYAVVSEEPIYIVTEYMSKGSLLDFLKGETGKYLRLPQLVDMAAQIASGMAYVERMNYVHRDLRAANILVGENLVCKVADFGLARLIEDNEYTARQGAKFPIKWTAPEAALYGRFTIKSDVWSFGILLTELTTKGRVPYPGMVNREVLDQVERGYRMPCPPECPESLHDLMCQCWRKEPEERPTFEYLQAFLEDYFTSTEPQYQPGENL

[9] = target: Mitogen-activated protein kinase 1 (Homo sapiens) (UniProt P28482); experiment: Inhibition of ERK2 at 30 uM by microfluidic mobility shift assay; method in brief: as §1
[10] = target: Serine/threonine-protein kinase Chk2 (Homo sapiens, UniProt O96017); experiment: Inhibition of CHK2 at 30 uM by microfluidic mobility shift assay; method in brief: as §1
[11] = target: RAC-alpha serine/threonine-protein kinase (Homo sapiens) (UniProt P31749); experiment: Inhibition of AKT1 at 30 uM by microfluidic mobility shift assay; method in brief: as §1
RAC-alpha serine/threonine-protein kinase (Homo sapiens), sequence (P31749 whole entry): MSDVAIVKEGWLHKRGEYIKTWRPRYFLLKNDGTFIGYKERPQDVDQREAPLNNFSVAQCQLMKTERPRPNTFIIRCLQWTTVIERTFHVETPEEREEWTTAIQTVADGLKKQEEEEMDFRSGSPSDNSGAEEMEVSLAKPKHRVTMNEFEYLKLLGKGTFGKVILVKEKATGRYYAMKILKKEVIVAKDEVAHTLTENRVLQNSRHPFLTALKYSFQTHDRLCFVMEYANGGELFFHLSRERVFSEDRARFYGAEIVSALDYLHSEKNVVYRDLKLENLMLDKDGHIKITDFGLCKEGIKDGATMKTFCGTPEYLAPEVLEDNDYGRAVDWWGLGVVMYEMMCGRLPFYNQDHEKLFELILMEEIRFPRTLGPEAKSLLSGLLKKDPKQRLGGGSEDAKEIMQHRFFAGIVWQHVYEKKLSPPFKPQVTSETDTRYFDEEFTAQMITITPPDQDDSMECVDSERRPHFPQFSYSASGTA

[12] = target: RAC-beta serine/threonine-protein kinase (Homo sapiens) (UniProt P31751); experiment: Inhibition of AKT2 at 30 uM by microfluidic mobility shift assay; method in brief: as §1
RAC-beta serine/threonine-protein kinase (Homo sapiens), sequence (P31751 whole entry): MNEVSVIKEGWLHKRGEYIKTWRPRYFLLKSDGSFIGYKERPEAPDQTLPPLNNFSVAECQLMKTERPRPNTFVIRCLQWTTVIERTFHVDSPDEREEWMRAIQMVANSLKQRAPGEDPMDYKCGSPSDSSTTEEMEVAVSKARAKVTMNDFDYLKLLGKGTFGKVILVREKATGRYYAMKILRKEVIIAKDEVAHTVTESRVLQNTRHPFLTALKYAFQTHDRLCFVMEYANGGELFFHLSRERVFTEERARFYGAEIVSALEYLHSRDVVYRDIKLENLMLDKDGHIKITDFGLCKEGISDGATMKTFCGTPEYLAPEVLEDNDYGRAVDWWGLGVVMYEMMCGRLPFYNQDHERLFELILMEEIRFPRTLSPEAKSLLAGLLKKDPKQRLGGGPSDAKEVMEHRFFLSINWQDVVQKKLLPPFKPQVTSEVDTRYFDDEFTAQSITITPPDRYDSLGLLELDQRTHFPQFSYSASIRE

[13] = target: MAP kinase-activated protein kinase 2 (Homo sapiens, UniProt P49137); experiment: Inhibition of MAPKAPK2 at 30 uM by microfluidic mobility shift assay; method in brief: as §1
MAP kinase-activated protein kinase 2, sequence (P49137 whole entry, looked up): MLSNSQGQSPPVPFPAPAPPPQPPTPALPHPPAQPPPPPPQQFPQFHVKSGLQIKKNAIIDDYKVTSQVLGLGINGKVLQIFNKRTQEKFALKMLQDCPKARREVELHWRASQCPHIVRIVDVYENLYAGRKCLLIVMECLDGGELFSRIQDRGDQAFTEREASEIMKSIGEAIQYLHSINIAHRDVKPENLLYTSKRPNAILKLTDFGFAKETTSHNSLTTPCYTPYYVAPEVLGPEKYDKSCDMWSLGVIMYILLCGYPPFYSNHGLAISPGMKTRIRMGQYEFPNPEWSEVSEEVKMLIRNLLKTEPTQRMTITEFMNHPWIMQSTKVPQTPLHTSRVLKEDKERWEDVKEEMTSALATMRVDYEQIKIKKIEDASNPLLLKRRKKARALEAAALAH

[14] = target: Tyrosine-protein kinase Lyn (Homo sapiens, UniProt P07948); experiment: Inhibition of LYN at 30 uM by microfluidic mobility shift assay; method in brief: as §1
Tyrosine-protein kinase Lyn, sequence (P07948 2-512 limits assumed): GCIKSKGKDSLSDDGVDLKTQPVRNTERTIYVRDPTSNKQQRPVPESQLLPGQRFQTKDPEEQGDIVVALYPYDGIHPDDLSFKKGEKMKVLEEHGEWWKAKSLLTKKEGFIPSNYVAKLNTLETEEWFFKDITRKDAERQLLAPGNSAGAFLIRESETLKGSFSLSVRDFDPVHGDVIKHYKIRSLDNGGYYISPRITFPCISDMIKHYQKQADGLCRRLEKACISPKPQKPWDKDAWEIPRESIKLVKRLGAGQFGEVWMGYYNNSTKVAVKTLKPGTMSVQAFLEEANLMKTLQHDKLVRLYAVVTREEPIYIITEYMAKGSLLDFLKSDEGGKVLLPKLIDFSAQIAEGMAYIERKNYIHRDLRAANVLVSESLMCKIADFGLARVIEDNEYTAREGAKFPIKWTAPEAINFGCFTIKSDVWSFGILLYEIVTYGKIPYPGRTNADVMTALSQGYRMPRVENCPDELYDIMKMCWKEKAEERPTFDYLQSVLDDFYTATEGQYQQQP

[15] = target: Ribosomal protein S6 kinase alpha-5 (Homo sapiens) (UniProt O75582); experiment: Inhibition of MSK1 at 30 uM by microfluidic mobility shift assay; method in brief: as §1
[16] = target: Tyrosine-protein kinase Lck (Homo sapiens, UniProt P06239); experiment: Inhibition of LCK at 30 uM by microfluidic mobility shift assay; method in brief: as §1
[17] = target: Insulin receptor (Homo sapiens) (UniProt P06213); experiment: Inhibition of INSR at 30 uM by microfluidic mobility shift assay; method in brief: as §1
Insulin receptor (Homo sapiens), sequence (P06213 28-758 limits assumed): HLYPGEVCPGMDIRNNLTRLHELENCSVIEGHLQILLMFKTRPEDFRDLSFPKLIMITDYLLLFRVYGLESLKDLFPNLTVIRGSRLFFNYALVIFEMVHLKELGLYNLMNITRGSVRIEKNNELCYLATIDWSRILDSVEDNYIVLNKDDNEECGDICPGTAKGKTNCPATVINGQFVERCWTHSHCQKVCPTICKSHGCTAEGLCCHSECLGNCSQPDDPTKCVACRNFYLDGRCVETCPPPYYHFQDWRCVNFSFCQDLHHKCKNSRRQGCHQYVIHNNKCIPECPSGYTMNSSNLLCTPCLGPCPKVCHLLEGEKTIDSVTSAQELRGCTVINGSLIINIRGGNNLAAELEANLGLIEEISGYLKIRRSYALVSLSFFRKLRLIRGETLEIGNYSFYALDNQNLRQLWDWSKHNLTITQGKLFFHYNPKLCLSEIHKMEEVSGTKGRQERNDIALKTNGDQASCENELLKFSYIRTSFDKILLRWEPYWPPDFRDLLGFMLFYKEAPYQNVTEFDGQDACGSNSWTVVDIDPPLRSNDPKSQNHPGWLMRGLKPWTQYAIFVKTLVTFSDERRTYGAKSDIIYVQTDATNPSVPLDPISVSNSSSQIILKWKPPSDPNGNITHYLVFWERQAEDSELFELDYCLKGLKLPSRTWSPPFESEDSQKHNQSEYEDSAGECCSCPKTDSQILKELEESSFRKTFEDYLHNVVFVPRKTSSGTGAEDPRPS
Insulin receptor (Homo sapiens), sequence (P06213 763-1382 limits assumed): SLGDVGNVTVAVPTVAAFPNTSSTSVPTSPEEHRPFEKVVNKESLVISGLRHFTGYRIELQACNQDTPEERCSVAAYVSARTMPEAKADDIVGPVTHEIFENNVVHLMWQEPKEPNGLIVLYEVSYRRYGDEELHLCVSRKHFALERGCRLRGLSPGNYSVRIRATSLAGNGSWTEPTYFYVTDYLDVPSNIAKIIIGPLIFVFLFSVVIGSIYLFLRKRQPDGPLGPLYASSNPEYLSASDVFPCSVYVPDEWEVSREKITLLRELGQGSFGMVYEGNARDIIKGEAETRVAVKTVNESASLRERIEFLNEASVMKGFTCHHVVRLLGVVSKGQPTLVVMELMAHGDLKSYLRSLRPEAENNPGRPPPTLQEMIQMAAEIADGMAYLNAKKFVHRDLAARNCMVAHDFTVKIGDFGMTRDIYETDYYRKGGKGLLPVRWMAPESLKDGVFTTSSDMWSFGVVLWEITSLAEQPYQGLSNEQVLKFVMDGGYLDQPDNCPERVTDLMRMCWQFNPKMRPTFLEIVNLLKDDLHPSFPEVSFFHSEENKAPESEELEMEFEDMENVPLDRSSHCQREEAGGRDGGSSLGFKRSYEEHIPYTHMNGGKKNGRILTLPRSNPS

[18] = target: Ribosomal protein S6 kinase alpha-1 (Homo sapiens) (UniProt Q15418); experiment: Inhibition of RSK1 at 30 uM by microfluidic mobility shift assay; method in brief: as §1
[19] = Inhibition of PKA at 30 uM by microfluidic mobility shift assay; method in brief: as §1
[20] = target: T3, Serine/threonine-protein kinase Chk1 (Homo sapiens) (UniProt O14757); experiment: Inhibition of CHK1 at 30 uM by microfluidic mobility shift assay; method in brief: as §1
T3 sequence (whole entry): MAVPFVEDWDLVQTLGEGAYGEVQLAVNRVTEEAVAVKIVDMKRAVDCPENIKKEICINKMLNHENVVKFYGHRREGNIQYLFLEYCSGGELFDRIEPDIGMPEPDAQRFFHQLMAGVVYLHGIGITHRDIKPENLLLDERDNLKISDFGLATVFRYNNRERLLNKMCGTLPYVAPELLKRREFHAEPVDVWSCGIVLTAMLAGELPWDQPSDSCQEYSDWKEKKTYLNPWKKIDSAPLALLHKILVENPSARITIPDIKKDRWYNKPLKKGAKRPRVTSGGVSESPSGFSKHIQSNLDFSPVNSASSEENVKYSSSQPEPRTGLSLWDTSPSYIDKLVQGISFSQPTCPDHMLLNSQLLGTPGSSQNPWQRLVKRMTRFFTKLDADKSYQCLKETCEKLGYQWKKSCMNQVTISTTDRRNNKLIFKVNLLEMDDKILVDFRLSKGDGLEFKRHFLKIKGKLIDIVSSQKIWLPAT

[21] = target: T4, Aurora kinase A (Homo sapiens) (UniProt O14965); experiment: Inhibition of AurA at 30 uM by microfluidic mobility shift assay; method in brief: as §1
T4 sequence (whole entry): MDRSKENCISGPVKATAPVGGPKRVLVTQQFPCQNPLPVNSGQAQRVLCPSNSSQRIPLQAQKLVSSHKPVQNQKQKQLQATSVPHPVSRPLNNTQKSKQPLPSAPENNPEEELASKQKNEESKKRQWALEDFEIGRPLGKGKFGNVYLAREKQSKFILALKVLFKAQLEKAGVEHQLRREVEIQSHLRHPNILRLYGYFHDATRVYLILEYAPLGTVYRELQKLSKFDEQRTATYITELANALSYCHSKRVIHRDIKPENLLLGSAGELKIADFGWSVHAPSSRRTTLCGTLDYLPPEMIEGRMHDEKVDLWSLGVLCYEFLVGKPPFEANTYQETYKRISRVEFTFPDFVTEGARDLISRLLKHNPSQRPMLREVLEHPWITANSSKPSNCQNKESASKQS

[22] = target: Mitogen-activated protein kinase 14 (Homo sapiens, UniProt Q16539); experiment: Inhibition of p38alpha at 30 uM by microfluidic mobility shift assay; method in brief: as §1
[23] = target: T5, Serine/threonine-protein kinase D2 (Homo sapiens) (UniProt Q9BZL6); experiment: Inhibition of PKD2 at 30 uM by microfluidic mobility shift assay; method in brief: as §1
T5 sequence (whole entry): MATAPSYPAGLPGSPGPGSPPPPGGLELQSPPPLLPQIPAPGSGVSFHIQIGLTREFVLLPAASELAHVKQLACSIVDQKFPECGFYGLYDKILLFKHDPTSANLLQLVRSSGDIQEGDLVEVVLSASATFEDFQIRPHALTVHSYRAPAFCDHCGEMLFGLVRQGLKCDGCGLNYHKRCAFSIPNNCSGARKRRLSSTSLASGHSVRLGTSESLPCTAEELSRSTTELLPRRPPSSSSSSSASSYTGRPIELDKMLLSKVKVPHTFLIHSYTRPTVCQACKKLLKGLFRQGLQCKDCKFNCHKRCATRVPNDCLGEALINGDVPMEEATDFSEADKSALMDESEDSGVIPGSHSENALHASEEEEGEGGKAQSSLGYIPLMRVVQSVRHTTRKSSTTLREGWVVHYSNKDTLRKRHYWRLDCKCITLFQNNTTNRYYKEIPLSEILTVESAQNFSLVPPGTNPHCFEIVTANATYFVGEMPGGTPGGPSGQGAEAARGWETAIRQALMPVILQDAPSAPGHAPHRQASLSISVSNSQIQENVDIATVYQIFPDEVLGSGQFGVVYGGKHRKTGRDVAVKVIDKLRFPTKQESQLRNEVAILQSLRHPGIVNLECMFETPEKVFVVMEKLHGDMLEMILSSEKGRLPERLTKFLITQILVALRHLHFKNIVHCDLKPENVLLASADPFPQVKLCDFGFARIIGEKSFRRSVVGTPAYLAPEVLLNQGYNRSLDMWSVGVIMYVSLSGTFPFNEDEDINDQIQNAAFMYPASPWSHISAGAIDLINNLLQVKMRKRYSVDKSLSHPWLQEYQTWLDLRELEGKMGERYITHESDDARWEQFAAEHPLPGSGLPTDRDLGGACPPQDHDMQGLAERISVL

Compound | inhibition [3] | inhibition [4] | inhibition [5] | inhibition [6] | inhibition [7] | inhibition [8] | inhibition [9] | inhibition [10] | inhibition [11] | inhibition [12] | inhibition [13] | inhibition [14] | inhibition [15] | inhibition [16] | inhibition [17] | inhibition [18] | inhibition [19] | inhibition [20] | inhibition [21] | inhibition [22] | further results
Nc1n[nH]c2cc(C3CCNCC3)[nH]c(=O)c12 |  |  |  |  |  |  |  |  |  |  |  |  |  |  |  |  |  |  |  |  | solubility [1]: 2340 µg/mL (≈ 10 mM)
CC(C)(C)c1cc2[nH]nc(N)c2c(=O)[nH]1 | 1% | 12% | 14% | 41% | 48% | 58% | 4% | 21% | 3% | 4% | 39% | 40% | 65% | 40% | 14% | 22% | 75% | 12% | 34% | 3% | inhibition [2]: -9%
Cn1nc(N)c2c(=O)[nH]c(C3CCNCC3)cc21 |  |  |  |  |  |  |  |  |  |  |  |  |  |  |  |  |  |  |  |  | solubility [1]: > 15000 µg/mL
Cc1cc2nn(-c3ccccc3)c(N)c2c(N2CCCCC2)n1 | 10% | 4% | 7% | 7% | 7% | 7% | 6% | 4% | 1% | -7% | 7% | 8% | 10% | 12% | -2% | 4% | 2% | -1% | 10% | 10% | inhibition [23]: 5%
Nc1n[nH]c2cc(CC3CCNCC3)[nH]c(=O)c12 | 3% | 4% | 7% | 4% | -3% | 4% | -2% | 7% | 13% | 6% | 35% | -1% | 62% | 4% | 1% | 11% | 71% | 16% | 5% | 3% | inhibition [23]: -6%
COCCNc1nc(C)cc2nn(-c3ccccc3)c(N)c12 | 2% | 3% | 4% | 10% | -3% | 2% | -1% | 4% | 3% | 2% | 3% | 6% | 3% | 0% | 1% | 2% | 1% | 0% | 32% | 3% | inhibition [23]: -1%
